Measured values: ChEMBL document CHEMBL4715736, “Identification of anticancer agents based on the thieno[2,3-b]pyridine and 1H-pyrazole molecular scaffolds” (2016)

test system: SF-539; experiment: Growth inhibition of human SF-539 cells assessed as cell growth at 100 uM incubated for 48 hrs by sulforhodamine B assay relative to control; type: functional; conditions: read-out: Activity

Compound | growth at 100 µM
CN1CCc2nc3sc(C(N)=O)c(N)c3c(-c3cccs3)c2C1 | -39%

test system: MDA-MB-231; experiment: Growth inhibition of human MDA-MB-231 cells assessed as cell growth at 100 uM incubated for 48 hrs by sulforhodamine B assay relative to control; type: functional; conditions: read-out: Activity

Compound | growth at 100 µM
CN1CCc2nc3sc(C(N)=O)c(N)c3c(-c3cccs3)c2C1 | 26%

test system: UO-31; experiment: Growth inhibition of human UO-31 cells assessed as cell growth at 100 uM incubated for 48 hrs by sulforhodamine B assay relative to control; type: functional; conditions: read-out: Activity

Compound | growth at 100 µM
CN1CCc2nc3sc(C(N)=O)c(N)c3c(-c3cccs3)c2C1 | 6%

test system: MDA-MB-468; experiment: Growth inhibition of human MDA-MB-468 cells assessed as cell growth at 0.1 uM incubated for 48 hrs by sulforhodamine B assay relative to control; type: functional; conditions: read-out: Activity

Compound | growth at 0.1 µM
CN1CCc2nc3sc(C(N)=O)c(N)c3c(-c3cccs3)c2C1 | 82%

test system: A498; experiment: Growth inhibition of human A498 cells incubated for 48 hrs by sulforhodamine B assay; type: functional; conditions: not given
Summary of the method: (§1)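 NCI Developmental Therapeutics Program NCI60 panel. Compounds that were active in the 10 µM one-dose screen went on to dose–response testing. Growth at each concentration is expressed relative to untreated control (100%). GI50 (concentration giving 50% of maximal inhibition of proliferation) and TGI (concentration giving total growth inhibition) were derived from the curves.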

Compound | GI50 | TGI
CN1CCc2nc3sc(C(N)=O)c(N)c3c(-c3cccs3)c2C1 | 2.58 µM | 7.27 µM

same assay, conditions: read-out: LC50 (the source's name)

Compound | CC50
CN1CCc2nc3sc(C(N)=O)c(N)c3c(-c3cccs3)c2C1 | > 100 µM

test system: A549; experiment: Growth inhibition of human A549/ATCC cells assessed as cell growth at 100 uM incubated for 48 hrs by sulforhodamine B assay relative to control; type: functional; conditions: read-out: Activity; summary of the method: as §1

Compound | growth at 100 µM
CN1CCc2nc3sc(C(N)=O)c(N)c3c(-c3cccs3)c2C1 | 9%

test system: SF-268; experiment: Growth inhibition of human SF-268 cells assessed as cell growth at 100 uM incubated for 48 hrs by sulforhodamine B assay relative to control; type: functional; conditions: read-out: Activity

Compound | growth at 100 µM
CN1CCc2nc3sc(C(N)=O)c(N)c3c(-c3cccs3)c2C1 | 2%

test system: SW-620; experiment: Growth inhibition of human SW-620 cells incubated for 48 hrs by sulforhodamine B assay; type: functional; conditions: not given
Summary of the method: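 NCI DTP 60-line human tumour panel. Dose-response curves were run only for ligands active in the initial 10 µM screen. GI50 (concentration giving 50% of maximal inhibition of proliferation) and TGI (concentration giving total growth inhibition) were derived from these curves.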

Compound | GI50 | LC50 (concentration killing 50% of cells) | TGI
CN1CCc2nc3sc(C(N)=O)c(N)c3c(-c3cccs3)c2C1 | 4.02 µM | > 100 µM | > 100 µM

test system: K562; experiment: Growth inhibition of human K562 cells assessed as cell growth at 100 uM incubated for 48 hrs by sulforhodamine B assay relative to control; type: functional; conditions: read-out: Activity

Compound | growth at 100 µM
CN1CCc2nc3sc(C(N)=O)c(N)c3c(-c3cccs3)c2C1 | 2%

test system: CCRF-CEM; experiment: Growth inhibition of human CCRF-CEM cells incubated for 48 hrs by sulforhodamine B assay; type: functional; conditions: not given; summary of the method: as §1

Compound | GI50 | LC50 | TGI
CN1CCc2nc3sc(C(N)=O)c(N)c3c(-c3cccs3)c2C1 | 3.77 µM | > 100 µM | > 100 µM

test system: HCC 2998; experiment: Growth inhibition of human HCC 2998 cells assessed as cell growth at 1 uM incubated for 48 hrs by sulforhodamine B assay relative to control; type: functional; conditions: read-out: Activity; summary of the method: as §1

Compound | growth at 1 µM
CN1CCc2nc3sc(C(N)=O)c(N)c3c(-c3cccs3)c2C1 | 94%

test system: UACC-62; experiment: Growth inhibition of human UACC-62 cells assessed as cell growth at 1 uM incubated for 48 hrs by sulforhodamine B assay relative to control; type: functional; conditions: read-out: Activity

Compound | growth at 1 µM
CN1CCc2nc3sc(C(N)=O)c(N)c3c(-c3cccs3)c2C1 | 93%

test system: SNB-75; experiment: Growth inhibition of human SNB-75 cells assessed as cell growth at 0.01 uM incubated for 48 hrs by sulforhodamine B assay relative to control; type: functional; conditions: read-out: Activity

Compound | growth at 0.01 µM
CN1CCc2nc3sc(C(N)=O)c(N)c3c(-c3cccs3)c2C1 | 95%

test system: SNB-19; experiment: Growth inhibition of human SNB-19 cells assessed as cell growth at 1 uM incubated for 48 hrs by sulforhodamine B assay relative to control; type: functional; conditions: read-out: Activity

Compound | growth at 1 µM
CN1CCc2nc3sc(C(N)=O)c(N)c3c(-c3cccs3)c2C1 | 104%

test system: COLO 205; experiment: Growth inhibition of human COLO 205 cells assessed as cell growth at 1 uM incubated for 48 hrs by sulforhodamine B assay relative to control; type: functional; conditions: read-out: Activity; summary of the method: as §1

Compound | growth at 1 µM
CN1CCc2nc3sc(C(N)=O)c(N)c3c(-c3cccs3)c2C1 | 69%

test system: BT-549; experiment: Growth inhibition of human BT-549 cells assessed as cell growth at 1 uM incubated for 48 hrs by sulforhodamine B assay relative to control; type: functional; conditions: read-out: Activity

Compound | growth at 1 µM
CN1CCc2nc3sc(C(N)=O)c(N)c3c(-c3cccs3)c2C1 | 92%

test system: NCI-H522; experiment: Growth inhibition of human NCI-H522 cells assessed as cell growth at 1 uM incubated for 48 hrs by sulforhodamine B assay relative to control; type: functional; conditions: read-out: Activity

Compound | growth at 1 µM
CN1CCc2nc3sc(C(N)=O)c(N)c3c(-c3cccs3)c2C1 | 86%

test system: SK-OV-3; experiment: Growth inhibition of human SK-OV-3 cells assessed as cell growth at 100 uM incubated for 48 hrs by sulforhodamine B assay relative to control; type: functional; conditions: read-out: Activity

Compound | growth at 100 µM
CN1CCc2nc3sc(C(N)=O)c(N)c3c(-c3cccs3)c2C1 | 17%

test system: TK-10; experiment: Growth inhibition of human TK-10 cells assessed as cell growth at 1 uM incubated for 48 hrs by sulforhodamine B assay relative to control; type: functional; conditions: read-out: Activity

Compound | growth at 1 µM
CN1CCc2nc3sc(C(N)=O)c(N)c3c(-c3cccs3)c2C1 | 103%

test system: OVCAR-3; experiment: Growth inhibition of human OVCAR-3 cells assessed as cell growth at 0.1 uM incubated for 48 hrs by sulforhodamine B assay relative to control; type: functional; conditions: read-out: Activity

Compound | growth at 0.1 µM
CN1CCc2nc3sc(C(N)=O)c(N)c3c(-c3cccs3)c2C1 | 99%

test system: MDA-MB-468; experiment: Growth inhibition of human MDA-MB-468 cells incubated for 48 hrs by sulforhodamine B assay; type: functional; conditions: not given
Summary of the method: (§2)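 NCI60 panel at the NCI Developmental Therapeutics Program. Only compounds active in the 10 µM screen went to dose-response testing. GI50, the concentration giving 50% of maximal inhibition of proliferation, and TGI, the concentration giving total growth inhibition, were derived from the dose-response curves.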

Compound | GI50 | TGI
CN1CCc2nc3sc(C(N)=O)c(N)c3c(-c3cccs3)c2C1 | 1.75 µM | 4.86 µM

same assay, conditions: read-out: LC50 (the source's name)

Compound | CC50
CN1CCc2nc3sc(C(N)=O)c(N)c3c(-c3cccs3)c2C1 | 41.7 µM

test system: DU-145; experiment: Growth inhibition of human DU-145 cells incubated for 48 hrs by sulforhodamine B assay; type: functional; conditions: not given; summary of the method: as §1

Compound | GI50 | TGI
CN1CCc2nc3sc(C(N)=O)c(N)c3c(-c3cccs3)c2C1 | 3.91 µM | 86.9 µM

same assay, conditions: read-out: LC50 (the source's name)

Compound | CC50
CN1CCc2nc3sc(C(N)=O)c(N)c3c(-c3cccs3)c2C1 | > 100 µM

test system: SK-MEL-28; experiment: Growth inhibition of human SK-MEL-28 cells assessed as cell growth at 0.1 uM incubated for 48 hrs by sulforhodamine B assay relative to control; type: functional; conditions: read-out: Activity

Compound | growth at 0.1 µM
CN1CCc2nc3sc(C(N)=O)c(N)c3c(-c3cccs3)c2C1 | 103%

test system: OVCAR-3; experiment: Growth inhibition of human OVCAR-3 cells assessed as cell growth at 100 uM incubated for 48 hrs by sulforhodamine B assay relative to control; type: functional; conditions: read-out: Activity

Compound | growth at 100 µM
CN1CCc2nc3sc(C(N)=O)c(N)c3c(-c3cccs3)c2C1 | -8%

test system: SNB-19; experiment: Growth inhibition of human SNB-19 cells assessed as cell growth at 0.1 uM incubated for 48 hrs by sulforhodamine B assay relative to control; type: functional; conditions: read-out: Activity

Compound | growth at 0.1 µM
CN1CCc2nc3sc(C(N)=O)c(N)c3c(-c3cccs3)c2C1 | 103%

test system: HOP-62; experiment: Growth inhibition of human HOP-62 cells assessed as cell growth at 100 uM incubated for 48 hrs by sulforhodamine B assay relative to control; type: functional; conditions: read-out: Activity

Compound | growth at 100 µM
CN1CCc2nc3sc(C(N)=O)c(N)c3c(-c3cccs3)c2C1 | 2%

test system: SF-295; experiment: Growth inhibition of human SF-295 cells assessed as cell growth at 0.1 uM incubated for 48 hrs by sulforhodamine B assay relative to control; type: functional; conditions: read-out: Activity

Compound | growth at 0.1 µM
CN1CCc2nc3sc(C(N)=O)c(N)c3c(-c3cccs3)c2C1 | 103%

test system: OVCAR-4; experiment: Growth inhibition of human OVCAR-4 cells assessed as cell growth at 1 uM incubated for 48 hrs by sulforhodamine B assay relative to control; type: functional; conditions: read-out: Activity

Compound | growth at 1 µM
CN1CCc2nc3sc(C(N)=O)c(N)c3c(-c3cccs3)c2C1 | 108%

test system: SK-MEL-5; experiment: Growth inhibition of human SK-MEL-5 cells assessed as cell growth at 0.01 uM incubated for 48 hrs by sulforhodamine B assay relative to control; type: functional; conditions: read-out: Activity

Compound | growth at 0.01 µM
CN1CCc2nc3sc(C(N)=O)c(N)c3c(-c3cccs3)c2C1 | 96%

test system: NCI-H226; experiment: Growth inhibition of human NCI-H226 cells assessed as cell growth at 0.1 uM incubated for 48 hrs by sulforhodamine B assay relative to control; type: functional; conditions: read-out: Activity

Compound | growth at 0.1 µM
CN1CCc2nc3sc(C(N)=O)c(N)c3c(-c3cccs3)c2C1 | 89%

test system: HOP-92; experiment: Growth inhibition of human HOP-92 cells assessed as cell growth at 1 uM incubated for 48 hrs by sulforhodamine B assay relative to control; type: functional; conditions: read-out: Activity

Compound | growth at 1 µM
CN1CCc2nc3sc(C(N)=O)c(N)c3c(-c3cccs3)c2C1 | 104%

test system: HCT-116; experiment: Growth inhibition of human HCT-116 cells incubated for 48 hrs by sulforhodamine B assay; type: functional; conditions: not given; summary of the method: as §2

Compound | GI50 | LC50 (concentration killing 50% of cells) | TGI
CN1CCc2nc3sc(C(N)=O)c(N)c3c(-c3cccs3)c2C1 | 2.31 µM | > 100 µM | > 100 µM

test system: MCF7; experiment: Growth inhibition of human MCF7 cells assessed as cell growth at 1 uM incubated for 48 hrs by sulforhodamine B assay relative to control; type: functional; conditions: read-out: Activity

Compound | growth at 1 µM
CN1CCc2nc3sc(C(N)=O)c(N)c3c(-c3cccs3)c2C1 | 111%

test system: RPMI-8226; experiment: Growth inhibition of human RPMI-8226 cells assessed as cell growth at 100 uM incubated for 48 hrs by sulforhodamine B assay relative to control; type: functional; conditions: read-out: Activity

Compound | growth at 100 µM
CN1CCc2nc3sc(C(N)=O)c(N)c3c(-c3cccs3)c2C1 | 1%
